Ki, ED50 and Protection data for 26 compounds are collected here from ChEMBL document CHEMBL1125742, “(2S)-1-(arylacetyl)-2-(aminomethyl)piperidine derivatives: novel, highly selective kappa opioid analgesics” (J Med Chem, 1991).

Experiment [1] deals with T1, Kappa-type opioid receptor (Cavia porcellus, UniProt P41144). Put plainly: Compound was evaluated for its binding affinity against Opioid receptor kappa 1 subtype in guinea pig brain (minus cerebellum). using [3H]U-69593 as radioligand. It counts as tissue-based. In short, it runs like this:
(§1)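 Fresh guinea pig brain homogenate (cerebellum removed) incubated with κ-selective [3H]U-69593 and competitor for 50 min at 25 °C. Samples were filtered on GF/C, washed and counted by liquid scintillation. Nonspecific binding was set with 10^-6 M naloxone. Ki from Cheng–Prusoff, as the mean of triplicate concentration–response curves (n = 3 experiments).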

Experiment [2] deals with T2, Mu-type opioid receptor (Cavia porcellus, UniProt P97266). Put plainly: Compound was evaluated for its binding affinity against Opioid receptor mu 1 subtype in guinea pig brain (minus cerebellum) using [3H]-DAGO as radioligand. The class given is tissue-based. In short, it runs like this: (§2)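 μ sites in fresh guinea pig brain homogenate (minus cerebellum) were labelled with [3H]DAGO for 40 min at 25 °C. Samples were filtered on GF/C, washed with ice-cold Tris buffer, and bound radioactivity counted. Nonspecific binding was set with 10^-6 M naloxone. Ki by Cheng–Prusoff, as the mean of triplicate curves (n = 3 experiments).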

For experiment [3], the system named is Mus musculus. The experiment can be described thus: Antinociceptive activity in mouse tail flick test following s.c. administration. It counts as functional. In short, it runs like this:
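Mouse tail flick test, D'Amour and Smith procedure as modified by Ling et al., with compound given subcutaneously. ED50 in mg/kg with 95% confidence limits, derived by Finney probit analysis.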

In experiment [4] the target is T2, Mu-type opioid receptor. Put plainly: Displacement of [3H]DAGO from mu opioid receptors in guinea pig brain (minus cerebellum). It counts as tissue-based. The procedure, abridged: as §2
Experiment [5] has as its target T1, Kappa-type opioid receptor. The experiment can be described thus: Displacement of [3H]U-69593 from kappa opioid receptors in guine pig brain (minus cerebellum). The class given is tissue-based.
The subject of experiment [6] is Mus musculus. Put plainly: Compound was evaluated for its antinociceptive activity in the mouse tail flick (MTF) test following subcutaneous administration of 10 mg/kg. The class given is functional. The procedure, abridged:
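Mouse tail flick test, D'Amour and Smith procedure as modified by Ling et al. A single 10 mg/kg subcutaneous dose was given and the result recorded as % protection.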

Experiment [7] addresses T1, Kappa-type opioid receptor. The experiment can be described thus: Compound was evaluated for its binding affinity against Opioid receptor kappa 1 subtype in guinea pig brain (minus cerebellum) using [3H]U-69593 as radioligand. The class given is tissue-based. The procedure, abridged: as §1
Experiment [8] has as its system Mus musculus. Put plainly: Compound was evaluated for its antinociceptive activity in the mouse tail flick (MTF) test following peroral administration. It counts as functional. As to conditions: po. The procedure, abridged:
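Mouse tail flick test, D'Amour and Smith procedure as modified by Ling et al., with oral (po) dosing. ED50 in mg/kg with 95% confidence limits, derived by Finney probit analysis.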

The target in experiment [9] is T2, Mu-type opioid receptor. The experiment can be described thus: Compound was evaluated for its binding affinity against opioid receptor mu subtype in guinea pig brain (minus cerebellum) using [3H]DAGO as radioligand. It counts as tissue-based. The procedure, abridged:
as §2

The mark [10] stands for this setting: Mus musculus, Tail, sc, read-out: ED50.

Some results are limits rather than exact numbers.

T2 sequence (P97266 whole entry): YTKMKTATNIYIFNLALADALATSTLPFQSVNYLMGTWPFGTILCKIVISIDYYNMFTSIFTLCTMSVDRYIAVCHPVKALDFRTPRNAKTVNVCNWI
T1 sequence (P41144 whole entry): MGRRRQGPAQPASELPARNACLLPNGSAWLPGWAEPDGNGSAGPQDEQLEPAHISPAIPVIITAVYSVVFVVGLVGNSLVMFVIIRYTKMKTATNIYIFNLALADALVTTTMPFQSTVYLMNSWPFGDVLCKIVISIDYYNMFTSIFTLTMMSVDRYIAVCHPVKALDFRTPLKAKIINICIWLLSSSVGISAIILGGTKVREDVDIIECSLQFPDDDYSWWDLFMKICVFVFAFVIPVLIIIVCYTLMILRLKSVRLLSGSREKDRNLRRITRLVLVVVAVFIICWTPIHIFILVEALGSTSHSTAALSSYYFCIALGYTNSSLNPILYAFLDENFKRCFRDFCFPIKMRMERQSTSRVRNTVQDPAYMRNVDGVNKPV

Take `O=C(Cc1ccc(Cl)c(Cl)c1)N1CCCCC1CN1CCCC1` (configuration not stated): the Ki in [1] is 0.00053 µM; at Mu-type opioid receptor [2], 1.86 µM. For the same compound, in the experiment with Mus musculus [3] (setting [10]), the ED50 was found to be 0.09 mg/kg.

In the case of `O=C(Cc1cccc(C(F)(F)F)c1)N1CCCCC1CN1CCCC1` (configuration not stated), the Ki was more than 10 µM at Mu-type opioid receptor [4] and 0.00107 µM in [5]. Moreover, the ED50 with Mus musculus [3] (setting [10]) was determined as 0.38 mg/kg.

For `O=C(Cc1ccc(Cl)cc1)N1CCCCC1CN1CCCC1` (configuration not stated), the Ki is 5.91 µM at Mu-type opioid receptor [4] and 0.00168 µM in experiment [5]. Moreover, the ED50 with Mus musculus [3] (setting [10]) came to 0.84 mg/kg.

Turning to `O=C(Cc1ccc(F)cc1)N1CCCCC1CN1CCCC1` (configuration not stated), the inhibition constant Ki at Mu-type opioid receptor [4] was more than 10 µM; in experiment [5], 0.0154 µM. Besides, the ED50 in the experiment on Mus musculus [3] (setting [10]) was 9.22 mg/kg.

Take `O=C(Cc1ccc(O)cc1)N1CCCCC1CN1CCCC1` (configuration not stated): the Ki on Mu-type opioid receptor [4] was more than 10 µM; in experiment [5], 0.194 µM. Moreover, the Protection with Mus musculus [6] was found to be 0%.

As to `O=C(Cc1ccc(Br)cc1)N1CCCCC1CN1CCCC1` (configuration not stated), the results for the Ki (at Mu-type opioid receptor [4]; in experiment [5]) were 2.98 µM and 0.00084 µM, respectively. The ED50 in the experiment with Mus musculus [3] (setting [10]) was 0.46 mg/kg.

With `O=C(Cc1cccc([N+](=O)[O-])c1)N1CCCCC1CN1CCCC1` (configuration not stated), the ED50 in the experiment with Mus musculus [3] (setting [10]) was found to be 0.86 mg/kg.

Turning to `O=C(Cc1ccc(C2CCCCC2)cc1)N1CCCCC1CN1CCCC1` (configuration not stated), the values for the Ki (on Mu-type opioid receptor [4]; in experiment [5]) were 0.974 µM and 0.827 µM, respectively. The same compound showed a Protection with Mus musculus [6] of 0%.

As for `O=C(Cc1ccc(Cl)c(Cl)c1)N1CCCCC1CN1CCCCC1` (configuration not stated), the results for the inhibitory constant (Ki) (in [7]; on Mu-type opioid receptor [2]) were 0.00048 µM and 4.81 µM, respectively. In the experiment with Mus musculus [3] (setting [10]), the ED50 is 0.19 mg/kg.

For the compound `CN(C)C[C@@H]1CCCCN1C(=O)Cc1ccc(Cl)c(Cl)c1`, the Ki on Mu-type opioid receptor [4] was determined as 2.16 µM; in [5], 0.0007 µM. Also, the median effective dose (ED50) with Mus musculus [3] (setting [10]) was found to be 0.87 mg/kg.

As to `O=C(Cc1ccc(Cl)c(Cl)c1)N1CCCC[C@@H]1CN1CCCC1`, the Ki on Mu-type opioid receptor [4] stood at 7.11 µM; in [5] it was 0.0154 µM. Also, the ED50 in the experiment on Mus musculus [3] (setting [10]) was 17.5 mg/kg.

With `CC(C)(C)c1ccc(CC(=O)N2CCCCC2CN2CCCC2)cc1` (configuration not stated), the ED50 with Mus musculus [3] (setting [10]) is 1 mg/kg.

Take `Cc1ccc(CC(=O)N2CCCCC2CN2CCCC2)cc1` (configuration not stated): the inhibition constant (Ki) is more than 10 µM on Mu-type opioid receptor [4] and 0.00384 µM in experiment [5]. Moreover, the median effective dose (ED50) in the experiment on Mus musculus [3] (setting [10]) is 3.88 mg/kg.

With `CN(C)CC1CCCCN1C(=O)Cc1ccc(Cl)c(Cl)c1` (configuration not stated), the figures for the Ki (in [7]; at Mu-type opioid receptor [2]) were 0.00136 µM and 3.05 µM, respectively. The ED50 in the experiment on Mus musculus [3] (setting [10]) was 0.92 mg/kg.

With `O=C(Cc1ccc([N+](=O)[O-])cc1)N1CCCCC1CN1CCCC1` (configuration not stated), the ED50 with Mus musculus [3] (setting [10]) amounted to 0.49 mg/kg.

For the compound `CCN(CC)CC1CCCCN1C(=O)Cc1ccc(Cl)c(Cl)c1` (configuration not stated), the figures for the Ki (at Mu-type opioid receptor [4]; in experiment [5]) were 5 µM and 0.00128 µM, respectively. In addition, in the experiment with Mus musculus [3] (setting [10]), the ED50 was 0.77 mg/kg.

As to `Cc1ccc(CC(=O)N2CCCCC2CN2CCCC2)cc1C` (configuration not stated), the Ki on Mu-type opioid receptor [4] turned out to be 5.31 µM; in experiment [5], 0.00183 µM. Besides, the ED50 with Mus musculus [3] (setting [10]) came to 2.89 mg/kg.

On to `O=C(Cc1ccccc1C(F)(F)F)N1CCCCC1CN1CCCC1` (configuration not stated), for which the Ki is more than 10 µM at Mu-type opioid receptor [4] and 0.00854 µM in experiment [5]. The same compound came in with a Protection in the experiment with Mus musculus [6] of 60%.

Take `O=C(Cc1ccc(Cl)c(Cl)c1)N1CCCC[C@H]1CN1CCCC1`: the ED50 with Mus musculus [8] was determined as 0.89 mg/kg; in the experiment on Mus musculus [3] (setting [10]), 0.05 mg/kg. The Ki at Mu-type opioid receptor [4] stood at 1.56 µM; in experiment [5], 0.00024 µM.

For `O=C(Cc1ccc(C(F)(F)F)cc1)N1CCCCC1CN1CCCC1` (stereo in doubt; 20), the figures for the Ki (on Mu-type opioid receptor [4]; in experiment [5]) were 3.52 µM and 0.00078 µM, respectively. The ED50 with Mus musculus [3] stood at 0.2 mg/kg.

Take `O=C(Cc1ccc(C(F)(F)F)cc1)N1CCCCC1CN1CCCC1` (stereo in doubt; 21): the 50% effective dose (ED50) in the experiment on Mus musculus [8] stood at 1.17 mg/kg; in the experiment on Mus musculus [3] (setting [10]), 0.11 mg/kg. Moreover, the Ki at Mu-type opioid receptor [4] amounted to 2.34 µM; in [5], 0.00057 µM.

In the case of `CC(C1CCCCN1C(=O)Cc1ccc(Cl)c(Cl)c1)N(C)C` (stereo in doubt; 37), the Ki at Mu-type opioid receptor [4] was 0.762 µM; in experiment [5], 0.0006 µM. Also, the ED50 in the experiment with Mus musculus [3] (setting [10]) came to 0.38 mg/kg.

`CC(C1CCCCN1C(=O)Cc1ccc(Cl)c(Cl)c1)N(C)C` (stereo in doubt; 38): the Ki in experiment [5] was 1 µM; at Mu-type opioid receptor [9], more than 10 µM. The compound further registered a Protection in the experiment on Mus musculus [6] of 0%.

Regarding `CN1CCCC1C1CCCCN1C(=O)Cc1ccc(Cl)c(Cl)c1` (stereo in doubt; 41), the inhibition constant Ki at Mu-type opioid receptor [4] turned out to be 0.464 µM; in experiment [5] it was 0.00033 µM. Further, the ED50 in the experiment on Mus musculus [3] (setting [10]) came to 0.4 mg/kg.

As for `CN1CCCC1C1CCCCN1C(=O)Cc1ccc(Cl)c(Cl)c1` (stereo in doubt; 42), the Ki is 0.864 µM on Mu-type opioid receptor [4] and 0.0117 µM in experiment [5]. Moreover, the Protection in the experiment with Mus musculus [6] amounted to 40%.

Take `CN1CC[C@]23c4c5ccc(O)c4O[C@H]2[C@@H](O)C=C[C@H]3[C@H]1C5` [MORPHINE]: the ED50 with Mus musculus [3] (setting [10]) was 2.8 mg/kg.
